# Test results: article PMC5148661 (ACS infectious diseases, 2016)
# Where two headings read alike, the source gives them in different places.
# Columns and labels:
# Human HepG2 cells = experiment: cytotoxicity against a human cell line; format: cell-based; conditions: read-out: HepG2 growth inhibition EC50; 95% CI in parentheses
# [1] = kinetic solubility in pH 6.5 buffer; format: physicochemical; conditions: aqueous buffer pH 6.5, pH 6.5
# P. vivax field isolates = experiment: ex vivo 48 h schizont maturation assay; format: cell-based
# Method in brief: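 Field isolates came from patients at malaria clinics in Timika, Papua, Indonesia, and were tested in a 48 h schizont maturation assay adapted from the WHO microtest at 2% hematocrit. P. falciparum was run in RPMI 1640 with 10% AB+ human serum. P. vivax was run in McCoy's 5A with 20% AB+ human serum.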
# P. cynomolgi DHODH = P. cynomolgi DHODH (Plasmodium cynomolgi, UniProt K6UE05); conditions: read-out: P. cynomolgi DHODH IC50; cited from earlier work
# Rabbit DHODH = Rabbit DHODH (Oryctolagus cuniculus, UniProt G1SWF3); conditions: read-out: Rabbit DHODH IC50; cited from earlier work
# Minipig DHODH = Minipig DHODH (Sus scrofa, UniProt F1S3B0); conditions: read-out: Minipig DHODH IC50; cited from earlier work
# P. falciparum 3D7 = conditions: cited from earlier work
# [2] = test system: P. falciparum 3D7A parasites; conditions: DSM265, cited from earlier work
# [3] = dogs; DSM265; cited from earlier work
# [4] = DSM265; cited from earlier work
# [5] = across species; DSM265; cited from earlier work
# Chain of Minipig DHODH (F1S3B0 1-395): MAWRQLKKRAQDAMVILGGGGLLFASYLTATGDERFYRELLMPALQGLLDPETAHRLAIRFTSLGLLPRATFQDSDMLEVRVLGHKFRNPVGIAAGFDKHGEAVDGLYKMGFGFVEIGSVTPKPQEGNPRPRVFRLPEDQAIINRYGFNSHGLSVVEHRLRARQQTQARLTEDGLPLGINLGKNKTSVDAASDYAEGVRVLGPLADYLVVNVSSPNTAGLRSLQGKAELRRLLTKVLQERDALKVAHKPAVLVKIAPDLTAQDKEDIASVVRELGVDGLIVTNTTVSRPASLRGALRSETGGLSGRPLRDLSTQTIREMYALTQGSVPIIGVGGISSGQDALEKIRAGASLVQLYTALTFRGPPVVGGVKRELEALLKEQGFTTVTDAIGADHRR
# Chain of Rabbit DHODH (G1SWF3 1-395): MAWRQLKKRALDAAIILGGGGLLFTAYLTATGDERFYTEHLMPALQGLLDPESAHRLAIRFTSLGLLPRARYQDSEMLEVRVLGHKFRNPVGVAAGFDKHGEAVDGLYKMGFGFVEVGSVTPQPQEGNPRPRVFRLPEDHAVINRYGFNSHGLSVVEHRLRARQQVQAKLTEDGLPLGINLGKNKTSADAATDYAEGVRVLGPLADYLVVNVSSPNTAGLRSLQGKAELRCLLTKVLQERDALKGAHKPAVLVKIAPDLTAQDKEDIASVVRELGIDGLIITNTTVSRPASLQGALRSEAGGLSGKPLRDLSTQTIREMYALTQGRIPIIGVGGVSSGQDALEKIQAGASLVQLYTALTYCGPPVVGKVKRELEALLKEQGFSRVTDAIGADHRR
# Chain of P. cynomolgi DHODH (K6UE05 1-385): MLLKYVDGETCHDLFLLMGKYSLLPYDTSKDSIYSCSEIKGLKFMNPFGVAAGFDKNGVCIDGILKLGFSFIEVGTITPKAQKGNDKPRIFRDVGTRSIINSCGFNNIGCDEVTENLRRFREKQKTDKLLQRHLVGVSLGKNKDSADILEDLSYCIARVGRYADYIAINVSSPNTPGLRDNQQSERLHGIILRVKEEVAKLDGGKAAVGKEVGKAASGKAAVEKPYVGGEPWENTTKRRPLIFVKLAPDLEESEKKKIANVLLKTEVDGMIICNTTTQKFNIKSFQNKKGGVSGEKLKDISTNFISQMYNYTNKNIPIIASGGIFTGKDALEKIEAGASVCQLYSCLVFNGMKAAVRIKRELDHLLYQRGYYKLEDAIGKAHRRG
Structure (SMILES),EC50 (Human HepG2 cells) [nM],solubility kinetic [1] [µg/mL],sensitivity of P. vivax versus P. falciparum field isolates (P. vivax field isolates) [fold],IC50 (P. cynomolgi DHODH) [nM],IC50 (Rabbit DHODH) [nM],IC50 (Minipig DHODH) [nM],"EC50 (P. falciparum 3D7; read-out: Pf3D7 EC50, whole cell P. falciparum 3D7, albumax media, 72 h) [nM]","EC50 (P. falciparum 3D7; read-out: unbound EC50, P. falciparum 3D7 in vitro 72 h growth assay, DSM265) [nM]","EC50 ([2]; read-out: EC50, 48 h growth assay (PRR), P. falciparum 3D7, 48 h) [nM]","EC50 ([2]; read-out: unbound EC50, P. falciparum 3D7 48 h growth assay (PRR)) [nM]",systemic plasma clearance [3] [mL/min/kg],unbound intrinsic clearance [3] [mL/min/kg],predicted human half-life [4] [h],oral bioavailability [5]
"O=C(O)c1[nH]c(=O)[nH]c(=O)c1F [5-fluoroorotate, reference compound]",770,,,,,,,,,,,,,
Cc1cc(Nc2ccc(S(F)(F)(F)(F)F)cc2)n2nc(C(C)(F)F)nc2n1 [DSM265],,12.5,5,12,> 100000,~100000,4.3,0.73,11,1.9,1.2,183,100,20-70%
